{"source": "ChEMBL document CHEMBL1147812", "about": "(J Med Chem, 2006)"}
{"molecular_target": "Neuronal acetylcholine receptor; alpha4/beta2 (Rattus norvegicus, UniProt P09483+P12390)", "sequence (P09483 whole entry)": "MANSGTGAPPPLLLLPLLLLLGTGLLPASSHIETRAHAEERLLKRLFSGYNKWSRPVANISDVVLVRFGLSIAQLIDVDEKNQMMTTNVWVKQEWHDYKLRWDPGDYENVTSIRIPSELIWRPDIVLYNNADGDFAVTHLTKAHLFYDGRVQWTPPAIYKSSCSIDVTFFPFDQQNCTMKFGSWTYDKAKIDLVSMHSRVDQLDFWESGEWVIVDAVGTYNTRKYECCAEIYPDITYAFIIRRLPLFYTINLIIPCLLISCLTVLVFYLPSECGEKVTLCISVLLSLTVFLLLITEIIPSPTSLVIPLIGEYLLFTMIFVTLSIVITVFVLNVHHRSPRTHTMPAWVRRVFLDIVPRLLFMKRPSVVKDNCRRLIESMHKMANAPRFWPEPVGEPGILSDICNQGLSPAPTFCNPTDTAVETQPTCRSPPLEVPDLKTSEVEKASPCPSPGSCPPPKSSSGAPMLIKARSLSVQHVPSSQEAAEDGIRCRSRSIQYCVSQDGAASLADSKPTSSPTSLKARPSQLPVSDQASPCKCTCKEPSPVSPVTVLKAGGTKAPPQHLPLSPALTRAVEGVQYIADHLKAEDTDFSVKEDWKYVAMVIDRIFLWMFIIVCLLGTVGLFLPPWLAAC", "sequence (P12390 whole entry)": "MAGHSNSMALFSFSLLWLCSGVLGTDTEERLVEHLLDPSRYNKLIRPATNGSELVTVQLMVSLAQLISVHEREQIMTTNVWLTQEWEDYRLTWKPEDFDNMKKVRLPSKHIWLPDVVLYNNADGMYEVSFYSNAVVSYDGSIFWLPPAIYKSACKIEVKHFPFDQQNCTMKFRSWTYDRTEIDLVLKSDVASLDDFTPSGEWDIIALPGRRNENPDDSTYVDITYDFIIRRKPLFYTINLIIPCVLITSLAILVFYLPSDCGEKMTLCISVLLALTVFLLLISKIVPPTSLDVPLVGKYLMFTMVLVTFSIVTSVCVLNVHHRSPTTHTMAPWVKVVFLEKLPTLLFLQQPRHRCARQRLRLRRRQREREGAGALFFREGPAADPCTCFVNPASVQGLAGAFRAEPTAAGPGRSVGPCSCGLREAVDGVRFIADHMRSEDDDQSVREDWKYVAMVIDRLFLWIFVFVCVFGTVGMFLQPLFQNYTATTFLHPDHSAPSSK", "assay": "Inhibition of [3H]cytisine binding to alpha4beta2 nACHR in Wistar rat cerebral cortical membrane", "summary_of_the_method": "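Male Wistar rat (150-250 g) cerebral cortex homogenized at 0-4 °C in 50 mM Tris HCl pH 7.4 with 120 mM NaCl, 5 mM KCl, 1 mM MgCl₂, 2.5 mM CaCl₂, then washed twice by centrifugation at 27 000g. Membranes incubated with test drug and 1 nM ³H-cytisine (final) for 90 min at 2 °C. Nonspecific binding defined with 100 µM (-)-nicotine. Bound label collected on GF/C filters and counted by liquid scintillation.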", "units": {"IC50": "nM"}}
{"smiles": "Clc1cncc(OC2CCCNC2)c1", "note": "(racemic)", "IC50": 240}
{"smiles": "C=COc1cncc(N2CCNCC2)c1", "IC50": 190}
{"smiles": "Clc1cc(N2CCCNCC2)cnc1Br", "IC50": 1.4}
{"smiles": "C/C=C\\Oc1cncc(N2CCCNCC2)c1", "IC50": 1.3}
{"smiles": "Oc1cc(N2CCCNCC2)cnc1I", "IC50": 22}
{"smiles": "Clc1ncc(N2CCCNCC2)cc1Br", "IC50": 1.4}
{"smiles": "c1cncc(N2CCCNCCC2)c1", "IC50": 0.9}
{"smiles": "Clc1cncc(N2CCCNCCC2)c1", "IC50": 2}
{"smiles": "COc1cncc(N2C3CCNCC2CC3)c1", "note": "(racemic)", "IC50": 10}
{"smiles": "C/C=C\\Oc1cncc(N2C3CCNCC2CC3)c1", "note": "(racemic)", "IC50": 3.1}
{"smiles": "COc1cncc(N2CCNCC2)c1", "IC50": 500}
{"smiles": "Brc1ccc(N2CCNCC2)cn1", "IC50": 180}
{"smiles": "Clc1ncc(N2CCNCC2)cc1Br", "IC50": 230}
{"smiles": "Cc1ncc(N2CCNCC2)cc1Cl", "IC50": 520}
{"smiles": "C=COc1cc(N2CCCNCCC2)cnc1Br", "IC50": 0.38}
{"smiles": "C#Cc1cncc(N2CCNCC2)c1", "IC50": 110}
{"smiles": "Brc1cncc(N2CCCNCCC2)c1", "IC50": 2.8}
{"smiles": "C=COc1cc(N2CCCNCC2)cnc1Br", "IC50": 0.64}
{"smiles": "C/C=C\\Oc1cncc(N2CCC3CCC(C2)N3)c1", "note": "(racemic)", "IC50": 1.9}
{"smiles": "c1ncc(N2CCCNCC2)cc1C1CC1", "IC50": 5.8}
{"smiles": "CCOc1cncc(N2CCC3CCC(C2)N3)c1", "note": "(racemic)", "IC50": 6.5}
{"smiles": "Brc1ccc(N2CCCNCCC2)cn1", "IC50": 0.45}
